The results in this text go back to ChEMBL document CHEMBL1137611, “Toward potent ghrelin receptor ligands based on trisubstituted 1,2,4-triazole structure. 2. Synthesis and pharmacological in vitro and in vivo evaluations” (J Med Chem, 2007).

Assay [1] addresses T1, Growth hormone secretagogue receptor type 1 (Homo sapiens, UniProt Q92847). In words: Displacement of [125I]His9-ghrelin from human cloned GHS1a receptor expressed in LLC PK1 cells. In kind it is cell-based.
In assay [2] the target is T1, Growth hormone secretagogue receptor type 1. Nature of the assay: Activity at human GHS1a receptor expressed in CHO cells assessed as accumulation of intracellular calcium level at 10 uM relative to ghrelin. In kind it is functional, cell-based. The method, boiled down: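 CHO cells transiently electroporated with hGHS-R1a, loaded 24 h later with 1 μM Fluo-4AM (1 h, 37 °C, dark), then de-esterified 30 min at room temperature. Fluorescence (ex 485/em 525 nm) recorded over 60 s, compound at 10 μM added at 15 s. Triplicates, at least two independent experiments. Response expressed as percent of maximum with 0.1 μM ghrelin.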

Assay [3] is filed under the species Rattus norvegicus. In words: Inhibition of hexarelin-stimulated cumulative food intake per 100 g body weight of Sprague-Dawley rat at 160 ug after 6 hrs. In kind it is functional. The method, boiled down: (§1)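 Young-adult male rats (125–150 g), singly housed, acclimated and trained. Compound given sc at time −10 min (0, 20, 80, 160 or 320 μg/kg), then hexarelin 80 μg/kg sc at time 0. Rats returned to home cages with a known amount of chow. Cumulative intake recorded as g food/100 g body weight at 2 h and 6 h.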

In assay [4] the target is T1, Growth hormone secretagogue receptor type 1. In words: Agonist activity at human GHS1a receptor expressed in CHO cells assessed as accumulation of intracellular calcium level. Format: functional, cell-based. The method, boiled down:
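Fluo-4AM calcium assay in CHO cells transiently expressing hGHS-R1a. Fluorescence recorded at ex 485/em 525 nm over 60 s after automated addition of increasing agonist concentrations. EC50 taken from the dose-response curve.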

For assay [5], the species on record is Rattus norvegicus. Nature of the assay: Effect on cumulative food intake per 100 g body weight of Sprague-Dawley rat at 160 ug after 2 hrs. Format: functional. The method, boiled down: (§2)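 Young-adult male rats (125–150 g), singly housed, acclimated 1 week and trained daily for a further week. Test compound given sc at 160 μg/kg mid-morning, then returned to cages with a known amount of chow. Cumulative intake recorded at 2 or 6 h as g food/100 g body weight.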

For assay [6], the species on record is Rattus norvegicus. Nature of the assay: Inhibition of hexarelin-stimulated cumulative food intake per 100 g body weight of Sprague-Dawley rat at 160 ug after 2 hrs. Format: functional. In short, it runs like this: as §1
The species named for assay [7] is Rattus norvegicus. In words: Effect on cumulative food intake per 100 g body weight of Sprague-Dawley rat at 160 ug after 6 hrs. Format: functional. In short, it runs like this:
as §2

For assay [8], the target named is T1, Growth hormone secretagogue receptor type 1. Nature of the assay: Antagonist activity at human GHS1a receptor expressed in CHO cells assessed as accumulation of intracellular calcium level. In kind it is functional, cell-based.

T1 sequence (Q92847 whole entry): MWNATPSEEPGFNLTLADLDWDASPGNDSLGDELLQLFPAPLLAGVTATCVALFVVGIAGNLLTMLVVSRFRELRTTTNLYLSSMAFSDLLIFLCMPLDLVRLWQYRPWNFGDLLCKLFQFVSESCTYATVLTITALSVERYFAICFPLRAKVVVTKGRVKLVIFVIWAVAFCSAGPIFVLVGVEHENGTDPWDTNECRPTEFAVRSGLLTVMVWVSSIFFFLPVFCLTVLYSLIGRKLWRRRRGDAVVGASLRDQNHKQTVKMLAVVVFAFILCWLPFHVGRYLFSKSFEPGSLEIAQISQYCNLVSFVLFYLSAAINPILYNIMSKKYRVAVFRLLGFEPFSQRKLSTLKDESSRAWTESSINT

Turning to `COc1ccc(Cn2c(CCC3C=Nc4ccccc43)nnc2[C@@H](Cc2c[nH]c3ccccc23)NC(=O)CN)cc1` (some centres undefined), the IC50 in assay [1] is 138 nM. Further, the Activity in assay [2] stood at 2%.
Turning to `COc1ccc(Cn2c(CCc3c[nH]c4ccccc34)nnc2[C@@H](Cc2c[nH]c3ccccc23)NC(=O)[C@H]2CCCNC2)c(OC)c1`, the 50% inhibitory concentration (IC50) in assay [1] was 6.5 nM. In addition, the Activity in the assay listed under Rattus norvegicus [3] is 0.65 g; in the assay filed under Rattus norvegicus [5], 0.01 g; in the assay filed under Rattus norvegicus [6] it was 0.33 g; in the assay filed under Rattus norvegicus [7], 0.01 g; in assay [2], 48%. For the same compound, the EC50 in assay [4] was found to be 5.3 nM.
In the case of `CCc1ccc(Cn2c(CCc3ccccc3)nnc2[C@@H](Cc2c[nH]c3ccccc23)NC(=O)C2CCNCC2)cc1`, the Activity in the assay filed under Rattus norvegicus [3] was determined as 1.66 g; in the assay filed under Rattus norvegicus [5], 0.03 g; in the assay listed under Rattus norvegicus [6], 1.4 g; in the assay listed under Rattus norvegicus [7], 0.35 g; in assay [2] it was 101%. In assay [4], the EC50 is 7.7 nM.
In assay [1], `CCc1ccc(-n2c(CCc3c[nH]c4ccccc34)nnc2[C@@H](Cc2c[nH]c3ccccc23)NC(=O)C2CCNCC2)cc1` returned a half-maximal inhibitory concentration (IC50) of 96 nM. For the same compound, in assay [4], the EC50 stood at 15 nM. The Activity in assay [2] is 100%.
As for `COc1ccc(Cn2c(CCc3ccccc3)nnc2[C@@H](Cc2c[nH]c3ccccc23)NC(=O)[C@@H]2C[C@@H](O)CN2)cc1`, in assay [1], the 50% inhibitory concentration (IC50) was 173 nM. In addition, the Activity was 0.35 g in the assay listed under Rattus norvegicus [3]; 0.01 g in the assay listed under Rattus norvegicus [5]; 0.02 g in the assay filed under Rattus norvegicus [6]; 0.01 g in the assay filed under Rattus norvegicus [7]; 87% in assay [2].
For `COc1ccc(-n2c(CCc3ccccc3)nnc2[C@@H](Cc2c[nH]c3ccccc23)NC(=O)CN)c(OC)c1`, the 50% inhibitory concentration (IC50) in assay [1] is over 1000 nM. Further, the Activity in assay [2] turned out to be 27%.
For `COc1ccc(Cn2c(CCc3c[nH]c4ccccc34)nnc2[C@@H](Cc2c[nH]c3ccccc23)NC(=O)CN)c(OC)c1`, the Activity was 0.74 g in the assay filed under Rattus norvegicus [3]; 0.01 g in the assay filed under Rattus norvegicus [5]; 0.39 g in the assay filed under Rattus norvegicus [6]; 0.01 g in the assay filed under Rattus norvegicus [7]; 0% in assay [2]. Moreover, the antagonist dissociation constant (Kb) in assay [8] was 27 nM.
Turning to `COc1ccc(Cn2c(CCc3ccccc3)nnc2[C@@H](Cc2c[nH]c3ccccc23)NC(=O)[C@@H]2CCCNC2)cc1`, the 50% effective concentration (EC50) in assay [4] is 36 nM. Besides, in assay [2], the Activity was 89%.
`CCc1ccc(-n2c(CCc3c[nH]c4ccccc34)nnc2[C@@H](Cc2c[nH]c3ccccc23)NC(=O)[C@@H]2CCCN2)cc1` returned a half-maximal inhibitory concentration (IC50) in assay [1] of 350 nM. The Activity in assay [2] was determined as 5%.
In the case of `COc1ccc(Cn2c(CCc3ccccc3)nnc2[C@@H](Cc2c[nH]c3ccccc23)NC(=O)C2CCCCN2)cc1` (single isomer, unassigned), the Activity turned out to be 0.56 g in the assay listed under Rattus norvegicus [3]; 0.01 g in the assay listed under Rattus norvegicus [5]; 0.06 g in the assay listed under Rattus norvegicus [6]; 0.01 g in the assay listed under Rattus norvegicus [7]; 3% in assay [2].
In the case of `COc1ccc(Cn2c(CCc3ccccc3)nnc2[C@@H](Cc2c[nH]c3ccccc23)NC(=O)[C@@H]2CCCCN2)c(OC)c1`, in assay [1], the IC50 was 134 nM. Besides, in assay [2], the Activity came to 0%.
On to `COc1ccc(Cn2c(CCc3c[nH]c4ccccc34)nnc2[C@@H](Cc2c[nH]c3ccccc23)NC(=O)C2CCNCC2)cc1`, for which the Activity in the assay listed under Rattus norvegicus [3] worked out at 1.05 g; in the assay filed under Rattus norvegicus [5], 0.01 g; in the assay filed under Rattus norvegicus [6], 0.4 g; in the assay listed under Rattus norvegicus [7] it was 0.37 g; in assay [2], 93%. In assay [4], the half-maximal effective concentration (EC50) was found to be 3 nM.
As for `COc1ccc(Cn2c(CCc3c[nH]c4ccccc34)nnc2[C@@H](Cc2c[nH]c3ccccc23)NC(=O)[C@H]2CCCCN2)cc1`, the Activity is 1.68 g in the assay filed under Rattus norvegicus [3]; 0.04 g in the assay listed under Rattus norvegicus [5]; 1.25 g in the assay filed under Rattus norvegicus [6]; 0.06 g in the assay filed under Rattus norvegicus [7]; 0% in assay [2]. Besides, the Kb in assay [8] is 8 nM.
As to `Cc1ncccc1-n1c(CCc2ccccc2)nnc1[C@@H](Cc1c[nH]c2ccccc12)NC(=O)C1CCNCC1`, in assay [1], the IC50 is over 1000 nM. Further, the Activity in assay [2] was determined as 78%.
With `COc1ccc(Cn2c(CCc3c[nH]c4ccccc34)nnc2[C@@H](Cc2c[nH]c3ccccc23)NC(=O)C(C)(C)N)cc1`, the antagonist equilibrium constant (Kb) in assay [8] was 4 nM. In assay [2], the Activity was found to be 9%.
The compound `O=C(N[C@H](Cc1c[nH]c2ccccc12)c1nnc(CCc2c[nH]c3ccccc23)n1Cc1ccccc1)[C@H]1CCCNC1` yielded an IC50 in assay [1] of 13 nM. The Activity stood at 0.62 g in the assay filed under Rattus norvegicus [3]; 0.52 g in the assay filed under Rattus norvegicus [5]; 0.16 g in the assay filed under Rattus norvegicus [6]; 0.6 g in the assay filed under Rattus norvegicus [7]; 50% in assay [2]. In addition, the EC50 in assay [4] is 9.9 nM.
In the case of `CCc1ccc(Cn2c(CCc3ccccc3)nnc2[C@@H](Cc2c[nH]c3ccccc23)NC(=O)[C@H]2CCCNC2)cc1`, the IC50 in assay [1] was 130 nM. The Activity in assay [2] was 11%.
On to `COc1ccc(Cn2c(CCc3c[nH]c4ccccc34)nnc2[C@@H](Cc2c[nH]c3ccccc23)NC(=O)C2CCNCC2)c(OC)c1`, for which the Activity in the assay listed under Rattus norvegicus [3] was 0.86 g; in the assay listed under Rattus norvegicus [5] it was 0.01 g; in the assay filed under Rattus norvegicus [6], 0.11 g; in the assay filed under Rattus norvegicus [7], 0.01 g; in assay [2] it was 77%. The EC50 in assay [4] was 0.6 nM.
The compound `CCc1ccc(-n2c(CCc3c[nH]c4ccccc34)nnc2[C@@H](Cc2c[nH]c3ccccc23)NC(=O)CN)cc1` had an IC50 in assay [1] of over 1000 nM. In addition, in assay [2], the Activity worked out at 4%.
Take `COc1ccc(Cn2c(CCc3ccccc3)nnc2[C@@H](Cc2c[nH]c3ccccc23)NC(=O)CN)c(OC)c1`: in assay [1], the IC50 is 154 nM. Also, the Activity in the assay filed under Rattus norvegicus [3] is 1.48 g; in the assay listed under Rattus norvegicus [5] it was 0.01 g; in the assay listed under Rattus norvegicus [6], 1.26 g; in the assay listed under Rattus norvegicus [7] it was 0.08 g; in assay [2], 0%.
On to `CCc1ccc(Cn2c(CCc3ccccc3)nnc2[C@@H](Cc2c[nH]c3ccccc23)NC(=O)CN)cc1`, for which the IC50 in assay [1] worked out at 759 nM. Also, the Activity was found to be 0.81 g in the assay filed under Rattus norvegicus [3]; 0.01 g in the assay listed under Rattus norvegicus [5]; 0.79 g in the assay filed under Rattus norvegicus [6]; 0.03 g in the assay listed under Rattus norvegicus [7]; 0% in assay [2].
`CC(C)(N)C(=O)N[C@H](Cc1c[nH]c2ccccc12)c1nnc(CCc2c[nH]c3ccccc23)n1Cc1ccccc1`: the Activity in assay [2] came out at 73%.
`COc1ccc(Cn2c(CCc3ccccc3)nnc2[C@@H](Cc2c[nH]c3ccccc23)NCCN)c(OC)c1`: the EC50 in assay [4] stood at 279 nM. Further, the Activity in assay [2] came to 59%.
Regarding `COc1ccc(Cn2c(CCc3c[nH]c4ccccc34)nnc2[C@@H](Cc2c[nH]c3ccccc23)NC(=O)[C@@H]2CCCN2)c(OC)c1`, in assay [1], the IC50 was determined as 5.6 nM. Further, the Kb in assay [8] was 11 nM. Moreover, the Activity in assay [2] was found to be 0%.
`COc1ccc(Cn2c(CCc3ccccc3)nnc2[C@@H](Cc2c[nH]c3ccccc23)NC(=O)[C@H]2CCCNC2)cc1`: in assay [8], the antagonist equilibrium constant (Kb) came to 10 nM. The Activity in assay [2] was 20%.
Take `O=C(N[C@H](Cc1c[nH]c2ccccc12)c1nnc(CCc2c[nH]c3ccccc23)n1Cc1ccccc1)C1CCNCC1`: the IC50 in assay [1] was determined as 24 nM. Also, the Activity in the assay filed under Rattus norvegicus [3] came out at 0.6 g; in the assay filed under Rattus norvegicus [5], 0.01 g; in the assay filed under Rattus norvegicus [6], 0.38 g; in the assay listed under Rattus norvegicus [7] it was 0.11 g; in assay [2], 75%. Further, the EC50 in assay [4] worked out at 5.4 nM.
`COc1ccc(Cn2c(CCc3c[nH]c4ccccc34)nnc2[C@@H](Cc2c[nH]c3ccccc23)NC(=O)[C@@H]2CCCN2)cc1`: the Activity in the assay listed under Rattus norvegicus [3] is 0.48 g; in the assay listed under Rattus norvegicus [5], 0.05 g; in the assay listed under Rattus norvegicus [6], 0.44 g; in the assay listed under Rattus norvegicus [7], 0.2 g; in assay [2], 2%. Further, in assay [8], the antagonist dissociation constant (Kb) is 6 nM.
Take `NCC(=O)N[C@H](Cc1c[nH]c2ccccc12)c1nnc(CCc2ccccc2)n1-c1ccccc1`: in assay [1], the concentration for half-maximal inhibition (IC50) is over 1000 nM. In addition, the Activity in assay [2] is 7%.
As to `O=C(N[C@H](Cc1c[nH]c2ccccc12)c1nnc(CCc2c[nH]c3ccccc23)n1-c1ccccc1)C1CCNCC1`, the EC50 in assay [4] amounted to 2.3 nM. In assay [2], the Activity came to 100%.
As to `COc1ccc(Cn2c(CCc3c[nH]c4ccccc34)nnc2[C@@H](Cc2c[nH]c3ccccc23)NC(=O)[C@H]2CCCNC2)cc1`, the Activity in the assay listed under Rattus norvegicus [3] was 0.76 g; in the assay filed under Rattus norvegicus [5], 0.01 g; in the assay filed under Rattus norvegicus [6], 0.62 g; in the assay listed under Rattus norvegicus [7], 0.06 g; in assay [2], 111%. The EC50 in assay [4] was 2.5 nM.
